The nature of data set [1]: Drug uptake in pulmonary tuberculosis patient at 25 mg/kg, po once daily for 7 days by liquid chromatography-MS/MS analysis. It counts as ADME, organism-based. Further details: dose 25 mg/kg, route oral. To be noted: human, in vivo, read-out: Drug uptake. Summed up: (§1)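 Treatment-naïve smear-positive pulmonary TB patients, hospitalized; 7-day oral once-daily monotherapy, directly observed, within 30 min after breakfast. Heparinized plasma taken predose and 1, 2, 3, 4, 5, 6, 8, 12 and 24 h postdose on day 7, plus predose on days 5 and 6. Parent drug and N-monodesmethyl metabolite measured by validated LC-MS/MS. Noncompartmental parameters; AUC0-24 by linear trapezoidal rule.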

Data set [2] has as its system Mycobacterium tuberculosis. As to the kind of experiment: Bactericidal activity against Mycobacterium tuberculosis in pulmonary tuberculosis patient assessed as reduction in sputum bacterial count at 25 […], po once daily measured after 3 days. Format: functional. A digest of the protocol:
(§2)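 Hospitalized treatment-naïve smear-positive patients took oral doses once daily, observed, after breakfast. Sputum was pooled over 16 h overnight at baseline, after each of the 7 dosing days, and on the night after the first standard-therapy dose. Sputum was stirred, digested with dithiothreitol for 20 min at room temperature, and diluted 10-fold. Dilutions were plated in quadruplicate on selective 7H11 agar and counted after 3-4 weeks at 37°C at 20-200 colonies. The read-out was change in log10 CFU/ml from baseline, with a count of 0 set to log 0.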

A short description of data set [3]: Drug uptake in pulmonary tuberculosis patient at 100 […], po once daily for 7 days by liquid chromatography-MS/MS analysis. It counts as ADME, organism-based. Also on record: dose 100 mg/kg, route oral. To be noted: human, in vivo, read-out: Drug uptake. Summed up:
as §1

In data set [4] the test system is Homo sapiens. As to the kind of experiment: Toxicity in pulmonary tuberculosis patient assessed as diarrhea at 400 mg/kg, po once daily. To be noted: in vivo. Format: organism-based. Also on record: dose 400 mg/kg, route oral.
For data set [5], the system named is Mycobacterium tuberculosis. Put plainly: Bactericidal activity against Mycobacterium tuberculosis in pulmonary tuberculosis patient assessed as reduction in sputum bacterial count at 25 […], po once daily measured after 1 day. Format: functional. Summed up: as §2
Data set [6] can be described thus: Cmax in pulmonary tuberculosis patient at 100 […], po once daily for 7 days by liquid chromatography-MS/MS analysis. Format: ADME, organism-based. Also on record: dose 100 mg/kg, route oral. The note with it: human, in vivo. A digest of the protocol:
as §1

For data set [7], the system named is Homo sapiens. As to the kind of experiment: Steady-state plasma concentration in pulmonary tuberculosis patient at 25 mg/kg, po once daily for 7 days by liquid chromatography-MS/MS analysis. It counts as ADME, organism-based. Further details: dose 25 mg/kg, route oral. To be noted: in vivo, 168 h. Summed up:
as §1

Data set [8] has as its system Homo sapiens. As to the kind of experiment: Steady-state plasma concentration in pulmonary tuberculosis patient at 400 mg/kg, po once daily for 7 days by liquid chromatography-MS/MS analysis. It counts as ADME, organism-based. Further details: dose 400 mg/kg, route oral. To be noted: in vivo, 168 h. Summed up:
as §1

A short description of data set [9]: Cmax in pulmonary tuberculosis patient at 25 mg/kg, po once daily for 7 days by liquid chromatography-MS/MS analysis. Further details: dose 25 mg/kg, route oral. The note with it: human, in vivo. Format: ADME, organism-based. A digest of the protocol: as §1
The subject of data set [10] is Mycobacterium tuberculosis. Put plainly: Antimicrobial activity against drug-sensitive Mycobacterium tuberculosis. It counts as functional.
In data set [11] the test system is Mycobacterium tuberculosis. As to the kind of experiment: Bactericidal activity against Mycobacterium tuberculosis in pulmonary tuberculosis patient assessed as reduction in sputum bacterial count at 400 mg/kg, po once daily measured after 2 days. Format: functional. Summed up:
as §2

The subject of data set [12] is Mycobacterium tuberculosis. As to the kind of experiment: Bactericidal activity against Mycobacterium tuberculosis in pulmonary tuberculosis patient assessed as reduction in sputum bacterial count at 100 […], po once daily measured after 4 days. It counts as functional. Summed up: as §2
For data set [13], the system named is Mycobacterium tuberculosis. Put plainly: Bactericidal activity against Mycobacterium tuberculosis in pulmonary tuberculosis patient assessed as reduction in sputum bacterial count at 100 […], po once daily measured after 2 days. Format: functional. A digest of the protocol: as §2
Data set [14] deals with Mycobacterium tuberculosis. As to the kind of experiment: Bactericidal activity against Mycobacterium tuberculosis in pulmonary tuberculosis patient assessed as reduction in sputum bacterial count at 100 […], po once daily measured after 1 day. Format: functional. A digest of the protocol:
as §2

For data set [15], the system named is Mycobacterium tuberculosis. As to the kind of experiment: Bactericidal activity against Mycobacterium tuberculosis in pulmonary tuberculosis patient assessed as reduction in sputum bacterial count at 100 […], po once daily measured on day 8 after starting standard TB therapy. It counts as functional. A digest of the protocol: as §2
Data set [16] is described as follows: Tmax in pulmonary tuberculosis patient at 25 mg/kg, po once daily for 7 days by liquid chromatography-MS/MS analysis. Also on record: dose 25 mg/kg, route oral. It counts as ADME, organism-based. The note with it: human, in vivo. Summed up:
as §1

Data set [17] has as its system Mycobacterium tuberculosis. Put plainly: Bactericidal activity against Mycobacterium tuberculosis in pulmonary tuberculosis patient assessed as reduction in sputum bacterial count at 25 mg/kg, po once daily measured after 5 days. It counts as functional. A digest of the protocol:
as §2

Data set [18] concerns Mycobacterium tuberculosis. Put plainly: Bactericidal activity against Mycobacterium tuberculosis in pulmonary tuberculosis patient assessed as reduction in sputum bacterial count at 400 mg/kg, po once daily measured after 5 days. Format: functional. Summed up: as §2
Data set [19] deals with Mycobacterium tuberculosis. As to the kind of experiment: Bactericidal activity against Mycobacterium tuberculosis in pulmonary tuberculosis patient assessed as reduction in sputum bacterial count at 100 […], po once daily measured after 3 days. It counts as functional. A digest of the protocol:
as §2

For data set [20], the system named is Mycobacterium tuberculosis. As to the kind of experiment: Bactericidal activity against Mycobacterium tuberculosis in pulmonary tuberculosis patient assessed as reduction in sputum bacterial count at 25 mg/kg, po once daily measured on day 8 after starting standard TB therapy. Format: functional. Summed up: as §2
Data set [21] has as its system Mycobacterium tuberculosis. Put plainly: Bactericidal activity against Mycobacterium tuberculosis in pulmonary tuberculosis patient assessed as reduction in sputum bacterial count at 400 mg/kg, po once daily measured after 6 days. It counts as functional. A digest of the protocol:
as §2

The nature of data set [22]: AUC (0 to 24 hrs) in pulmonary tuberculosis patient at 100 […], po once daily for 7 days by liquid chromatography-MS/MS analysis. It counts as ADME, organism-based. Further details: time < 24 hr, dose 100 mg/kg, route oral. To be noted: human, plasma. A digest of the protocol: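 Treatment-naïve, sputum smear-positive patients, hospitalized, took the drug orally once daily under direct observation within 30 min after breakfast. On day 7, heparinized plasma was drawn predose and at 1, 2, 3, 4, 5, 6, 8, 12 and 24 h for parent drug and M2 metabolite. Levels were measured by validated LC-MS/MS, and AUC0-24 was calculated noncompartmentally by the linear trapezoidal rule.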

The subject of data set [23] is Mycobacterium tuberculosis. Put plainly: Bactericidal activity against Mycobacterium tuberculosis in pulmonary tuberculosis patient assessed as reduction in sputum bacterial count at 25 […], po once daily measured after 4 days. It counts as functional. A digest of the protocol:
as §2

This is an account of results in ChEMBL document CHEMBL1275461, “Early bactericidal activity and pharmacokinetics of the diarylquinoline TMC207 in treatment of pulmonary tuberculosis” (Antimicrob Agents Chemother, 2008).

SMILES strings stand for the structures. Converted amounts (≈) assume the structure as drawn.

`COc1nc2ccc(Br)cc2cc1[C@@H](c1ccccc1)[C@@](O)(CCN(C)C)c1cccc2ccccc12` [BEDAQUILINE]: the concentration at 168 h was found to be 104 ng/mL in data set [1] and 391 ng/mL in data set [3]. In addition, the log10CFU/ml is -0.04 in [2]; -0.06 in [5]; 0.04 in [11]; -0.24 in data set [12]; -0.2 in data set [13]; -0.11 in [14]. In addition, the log10CFU/ml was -0.71 in [15]; -0.09 in data set [17]; -0.45 in data set [18]; -0.37 in [19]; -0.46 in [20]; -0.46 in data set [21]. Besides, the log10CFU/ml in [23] is recorded as -0.22. Besides, the Activity in the data set with Homo sapiens [4] was 7%. Further, the maximum concentration (Cmax) (commonly the peak of the concentration-time curve) was found to be 1210 ng/mL in data set [6] and 319 ng/mL in [9]. For the same molecule, the Css came out at 165.5 ng/mL in the data set on Homo sapiens [7] and 2696 ng/mL in the data set with Homo sapiens [8]. Besides, the lowest concentration to inhibit growth in data set [10] (MIC) was 0.03 µg/mL (≈ 0.054 µM). Further, the Tmax (in general, the time at which the peak concentration occurs) in [16] stood at 3.93 h. Besides, in data set [22], the AUC (usually concentration integrated over time) at 24 h is 16000 ng·h/mL.
